The source made the active and inactive calls. The calls are words filed in the database; no cut-off is given here.
How the values were obtained:
[1] = tested on: HepG2; assay: Antitumor activity against human HepG2 cells expressing CES2 gene xenografted in NOD/SCID mouse assessed as inhibition of tumor growth at 3 mg/kg, iv administered on day 7, 14 and 21 after tumor implantation; assay type: functional, organism-based; set-up: dose 3 mg/kg
How it was run: (§1)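 NOD/SCID females, 4–6 weeks old, each given ~1.5 × 10⁷ N-Hep G2 cells s.c. in the left flank; 10 mice/group. Dosed i.v. by tail vein on days 7, 14 and 21, in mg/kg Dox-equivalent, from DMSO diluted into D5W (5% DMSO/95% D5W), 100 µL/mouse. Vehicle-only controls. The 3 mg/kg group was redosed at 5 mg/kg on days 45 and 52. Tumor volume (π × short diameter² × long diameter/6) measured weekly.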

[2] = Toxicity in pentyl PABC-doxazolidine-treated NOD/SCID mouse xenografted with human HepG2 cells expressing CES2 gene assessed as mortality rate at 5 mg/kg, iv administered on day 52 after tumor implantation; assay type: organism-based; set-up: dose 5 mg/kg, route intravenous; conditions: in vivo, read-out: Activity
How it was run: (§2)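 NOD/SCID females carried s.c. left-flank N-Hep G2 xenografts (about 1.5 × 10⁷ cells). They first received i.v. 3 mg/kg Dox-equivalent on days 7, 14 and 21. The same group was then redosed i.v. at 5 mg/kg on days 45 and 52 in 5% DMSO/95% D5W. There were 10 mice per group. Deaths were counted to the end of the study.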

[3] = tested on: Mus musculus; assay: Toxicity in NOD/SCID mouse xenografted with human HepG2 cells expressing CES2 gene assessed as body weight loss at 5 mg/kg, iv administered on day 7, 14 and 21 after tumor implantation measured after 5 weeks; assay type: organism-based; set-up: dose 5 mg/kg, route intravenous; conditions: in vivo, 840 h
How it was run: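 Same NOD/SCID N-Hep G2 flank xenograft model: i.v. tail-vein dosing on days 7, 14 and 21 in 5% DMSO/95% D5W, doses in Dox-equivalent mg/kg, 10 mice/group, vehicle controls. Body weight recorded weekly and followed over the first 5 weeks.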

[4] = tested on: NCI-H1435; assay: Antitumor activity against human NCI-H1435 cells expressing CES2 gene xenografted in pentyl PABC-doxazolidine-pretreated athymic nude mouse assessed as inhibition of tumor growth at 3 to 4 mg/kg, iv administered on day 70 after tumor implantation; assay type: functional, organism-based
How it was run: (§3)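 Athymic nude females, 4–6 weeks old, given ~2 × 10⁶ H1435 cells s.c. in the left flank on day 0; 10 mice/group. I.v. tail-vein doses (Dox-equivalent mg/kg) in 5% DMSO/95% D5W on days 7, 14 and 21, with all groups retreated on days 56, 63 and 70; vehicle controls. Caliper volume π × short² × long/6. Cube roots analysed with day-7 size as baseline covariate, by period.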

[5] = tested on: Mus musculus; assay: Toxicity in NOD/SCID mouse xenografted with human HepG2 cells expressing CES2 gene at 3 mg/kg, iv administered on day 7, 14 and 21 after tumor implantation; assay type: organism-based; set-up: dose 3 mg/kg, route intravenous; conditions: in vivo
[6] = tested on: NCI60; assay: Growth inhibition of human NCI60 cells after 2 days by sulforhodamine B assay; assay type: functional, cell-based
[7] = tested on: NCI-H1435; assay: Antitumor activity against human NCI-H1435 cells expressing CES2 gene xenografted in athymic nude mouse assessed as slowing of tumor growth at 4 mg/kg, iv administered as three weekly infusion from day 21 to 56 after tumor implantation; assay type: functional, organism-based; set-up: dose 4 mg/kg; how it was run: as §3
[8] = Toxicity in pentyl PABC-doxazolidine-treated NOD/SCID mouse xenografted with human HepG2 cells expressing CES2 gene assessed as mortality rate at 5 mg/kg, iv administered on day 45 after tumor implantation; assay type: organism-based; set-up: dose 5 mg/kg, route intravenous; conditions: in vivo, read-out: Activity; how it was run: as §2
[9] = tested on: NCI-H1435; assay: Antitumor activity against human NCI-H1435 cells expressing CES2 gene xenografted in pentyl PABC-doxazolidine-pretreated athymic nude mouse assessed as inhibition of tumor growth at 3 to 4 mg/kg, iv administered on day 63 after tumor implantation; assay type: functional, organism-based; how it was run: as §3
[10] = tested on: Mus musculus; assay: Toxicity in NOD/SCID mouse xenografted with human HepG2 cells expressing CES2 gene assessed as survival at 4 mg/kg, iv administered on day 7, 14 and 21 after tumor implantation; assay type: organism-based; set-up: dose 4 mg/kg, route intravenous; conditions: in vivo
How it was run: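 Female NOD/SCID mice, 4–6 weeks old, 10 per group. About 1.5 × 10⁷ N-Hep G2 cells were injected s.c. into the left flank. Tail-vein i.v. dosing (mg/kg Dox-equivalent weight) was given on days 7, 14 and 21. Vehicle was 5% DMSO/95% D5W, and controls received vehicle only. Body weight was measured weekly over the first 5 weeks. Survival was followed to study end.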

[11] = Cytotoxicity against human NCI-H1435 cells expressing CES2 gene after 5 to 6 days by MTT assay; assay type: functional
How it was run: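 MTT growth assay: 2000–4000 viable cells plated, left overnight at 37 °C in 5% CO₂, then exposed to a range of drug concentrations for 5–6 days. MTT added at 0.4 mg/mL final for 4 h, and formazan dissolved in 0.2 N HCl in 75% isopropanol. Absorbance normalized to vehicle control and IC₅₀ obtained from the curves.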

[12] = tested on: Mus musculus; assay: Toxicity in NOD/SCID mouse xenografted with human HepG2 cells expressing CES2 gene assessed as occurrence of diarrhea at 3 mg/kg, iv administered on day 7, 14 and 21 after tumor implantation; assay type: organism-based; set-up: dose 3 mg/kg, route intravenous; conditions: in vivo
[13] = tested on: HepG2; assay: Antitumor activity against human HepG2 cells expressing CES2 gene xenografted in NOD/SCID mouse assessed as inhibition of tumor growth at 4 to 5 mg/kg, iv administered on day 7, 14 and 21 after tumor implantation; assay type: functional, organism-based; how it was run: as §1
[14] = tested on: Mus musculus; assay: Toxicity in athymic nude mouse xenografted with human NCI-H1435 cells expressing CES2 gene at 3 to 4 mg/kg, iv administered on day 7, 14 and 21 after tumor implantation; assay type: organism-based; set-up: dose 3-4 mg/kg, route intravenous; conditions: in vivo
[15] = tested on: Mus musculus; assay: Toxicity in athymic nude mouse xenografted with human NCI-H1435 cells expressing CES2 gene assessed as appearance of fibrotic damage in heart tissue administered with six iv injection of 3 to 4 mg/kg by hematoxylin/eosin staining-based microscopy; assay type: organism-based; set-up: dose 3-4 mg/kg, route intravenous; conditions: in vivo
How it was run: (§4)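 Hearts and livers taken from the H1435 nude-mouse study (six i.v. injections) after CO₂/cervical dislocation. Fixed in 10% formalin for 24 h, paraffin-embedded, and cut at 4 µm. Slides deparaffinized in xylene and ethanol, stained with Mayer's hematoxylin for 2 min, blued in 1% ammonium hydroxide, and counterstained with eosin for 30 s. Examined by light microscopy.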

[16] = tested on: Mus musculus; assay: Toxicity in athymic nude mouse xenografted with human NCI-H1435 cells expressing CES2 gene assessed as occurrence of fatty liver administered with six iv injection of 3 mg/kg by hematoxylin/eosin staining-based microscopy; assay type: organism-based; set-up: dose 3 mg/kg, route intravenous; conditions: in vivo; how it was run: as §4
[17] = tested on: Mus musculus; assay: Toxicity in iv dosed athymic nude mouse xenografted with human NCI-H1435 cells expressing CES2 gene assessed as appearance of cytoplasmic lipid droplets in hepatocytes administered as six injection by hematoxylin/eosin staining-based microscopy; assay type: organism-based, Hepatocyte; how it was run: as §4
[18] = tested on: Mus musculus; assay: Toxicity in athymic nude mouse xenografted with human NCI-H1435 cells expressing CES2 gene assessed as vacuolar degeneration of kidney tissue administered with six iv injection of 3 to 4 mg/kg by hematoxylin/eosin staining-based microscopy; assay type: organism-based; set-up: dose 3-4 mg/kg, route intravenous; conditions: in vivo
How it was run: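 Kidney and ileum taken from the H1435 nude-mouse study (six i.v. injections). Formalin-fixed for 24 h, paraffin-embedded, and cut into 4 µm sections. Sections deparaffinized in xylene, rehydrated through an ethanol series, stained in Harris hematoxylin for 50 s with eosin, then dehydrated and mounted. Morphology assessed by microscopy.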

[19] = tested on: NCI-H1435; assay: Antitumor activity against human NCI-H1435 cells expressing CES2 gene xenografted in pentyl PABC-doxazolidine-pretreated athymic nude mouse assessed as inhibition of tumor growth at 3 to 4 mg/kg, iv administered on day 56 after tumor implantation; assay type: functional, organism-based; how it was run: as §3

Compound: CCCCCOC(=O)Nc1ccc(COC(=O)N2CO[C@@H]3[C@H](C)O[C@@H](O[C@H]4C[C@](O)(C(=O)CO)Cc5c(O)c6c(c(O)c54)C(=O)c4c(OC)cccc4C6=O)C[C@@H]32)cc1
- inhibition [1]: inactive
- mortality [2]: 60%
- Activity [3]: 10%
- inhibition [4]: Active
- Activity [5]: Non-toxic
- growth inhibition (GI) [6]: Active
- Activity [7]: inactive
- mortality [8]: 60%
- inhibition [9]: Active
- Activity [10]: Non-toxic
- logIC50 [11]: -6.92
- Activity [12]: Non-toxic
- inhibition [13]: Active
- Activity [14]: Non-toxic
- Activity [15]: Non-toxic
- Activity [16]: Non-toxic
- Activity [17]: Dose-dependent effect
- Activity [18]: Non-toxic
- inhibition [19]: Active

Source: ChEMBL document CHEMBL1153806, “Preclinical efficacy of a carboxylesterase 2-activated prodrug of doxazolidine” (J Med Chem, 2009)
